These results are taken from PMC3817526 (Nmr in Biomedicine, 2013).

Structures are written as SMILES. pIC50: −log10 of the molar value. Counter-ions that a name gives are not always drawn. Like-named read-outs stand apart in the source and are kept apart here.

In one data set the target is T1, rat Bsep (rBsep) (Rattus norvegicus, UniProt O70127).
T1 sequence (O70127 1-1321): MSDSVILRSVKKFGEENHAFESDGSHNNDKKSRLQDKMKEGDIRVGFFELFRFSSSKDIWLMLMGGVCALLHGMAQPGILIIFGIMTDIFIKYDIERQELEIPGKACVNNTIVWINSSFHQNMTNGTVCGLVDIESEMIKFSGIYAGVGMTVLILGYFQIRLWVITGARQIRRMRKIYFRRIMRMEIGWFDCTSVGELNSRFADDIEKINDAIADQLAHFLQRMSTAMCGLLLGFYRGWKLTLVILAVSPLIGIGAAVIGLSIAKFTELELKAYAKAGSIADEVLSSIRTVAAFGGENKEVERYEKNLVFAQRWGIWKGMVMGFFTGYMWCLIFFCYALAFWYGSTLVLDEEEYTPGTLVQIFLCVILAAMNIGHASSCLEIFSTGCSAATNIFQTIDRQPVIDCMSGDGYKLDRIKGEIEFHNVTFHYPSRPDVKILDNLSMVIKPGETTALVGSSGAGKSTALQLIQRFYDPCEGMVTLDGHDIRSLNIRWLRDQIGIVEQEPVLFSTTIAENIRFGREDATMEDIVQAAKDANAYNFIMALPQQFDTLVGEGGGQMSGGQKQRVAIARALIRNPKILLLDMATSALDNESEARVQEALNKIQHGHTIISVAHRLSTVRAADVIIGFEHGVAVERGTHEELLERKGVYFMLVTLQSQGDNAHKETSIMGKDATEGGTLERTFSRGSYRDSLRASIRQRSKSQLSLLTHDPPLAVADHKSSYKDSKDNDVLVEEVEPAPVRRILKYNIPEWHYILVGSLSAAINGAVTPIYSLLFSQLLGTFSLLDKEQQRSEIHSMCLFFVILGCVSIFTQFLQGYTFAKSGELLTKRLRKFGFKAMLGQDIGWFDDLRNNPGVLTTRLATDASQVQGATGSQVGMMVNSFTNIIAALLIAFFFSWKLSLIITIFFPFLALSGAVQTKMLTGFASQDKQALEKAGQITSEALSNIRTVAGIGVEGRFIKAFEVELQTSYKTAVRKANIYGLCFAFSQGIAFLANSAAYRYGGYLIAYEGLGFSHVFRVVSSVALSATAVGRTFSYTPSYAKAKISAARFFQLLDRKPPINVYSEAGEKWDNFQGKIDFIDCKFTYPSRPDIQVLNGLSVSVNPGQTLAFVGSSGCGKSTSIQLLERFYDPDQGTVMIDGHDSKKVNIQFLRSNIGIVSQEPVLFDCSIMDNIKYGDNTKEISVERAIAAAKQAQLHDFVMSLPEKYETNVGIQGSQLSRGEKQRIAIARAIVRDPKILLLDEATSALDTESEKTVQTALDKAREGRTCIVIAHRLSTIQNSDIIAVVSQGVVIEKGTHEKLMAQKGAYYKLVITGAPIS
As to the kind of experiment: Inhibition of [3H]-taurocholate uptake into rBsep membrane vesicles. Format: biochemical. To be noted: read-out: IC50, [3H]-taurocholate uptake into vesicles expressing rBsep; geometric mean, 95% CL 109.8–153.2, n = 5.

Another data set has as its target rat Mrp2 (rMrp2) (Rattus norvegicus, UniProt Q63120). The experiment in a line: Inhibition of CDF uptake into rMrp2 membrane vesicles. To be noted: read-out: IC50, CDF uptake into vesicles expressing Mrp2; geometric mean, 95% CL 58.2–80.7, n = 4. Format: biochemical.
Data set [1] has as its system hepatic uptake and biliary excretion of gadoxetate. Format: in vivo, rat. Conditions: for Vmax, gadoxetate efflux into bile / k1, rate of gadoxetate uptake into the hepatocyte: mean ± SEM. A digest of the protocol:
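Rats (298 ± 26 g), six per group, got vehicle (water, 0.5% w/v HPMC/0.1% w/v polysorbate 80) or suspended compound by oral gavage (20–2000 mg/kg). Anaesthetised 30 min post-dose; DCE-MRI began 60 min post-dose, gadoxetate given by tail-vein pump at t = 5 min, acquisition run to 60 min (1 min/volume). Hepatocyte signal derived from liver and spleen signals using extracellular fraction; k1, Vmax, KM fitted by least-squares per dose group.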

A short description of data set [2]: Plasma chemistry analysis after CKA. It is filed as in vivo, rat.
In another data set the test system is liver. As to the kind of experiment: Liver pathology analysis. To be noted: CKA 20, 200 or 500 mg/kg oral, rat. Format: in vivo.
Data set [3] concerns gadoxetate-induced MRI liver enhancement. To be noted: rats, cited from earlier work; for maximum hepatic MRI signal enhancement by gadoxetate: administration of OATP inhibitors.
In data set [4] the test system is relative liver MRI signal enhancement. To be noted: healthy volunteers; cited from earlier work.
The nature of data set [5]: Gadopentetate DCE-MRI estimation of volume fraction of extracellular space. Format: in vivo, rat. To be noted: gadopentetate 100 µmol/kg i.v., five rats, haematocrit 0.45, mean ± SEM. The method, boiled down:
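Healthy rats (282 ± 9 g). IntraGate FLASH DCE-MRI: ten 2 mm slices, TR 60.3 ms, TE 1.4 ms, flip 30°, 1 min/volume. Contrast given by tail-vein pump (5 ml/min) 5 min after acquisition start; acquisition continuous for 45 min. ve taken as the tissue/plasma AUC ratio, with plasma concentration equal to whole-blood concentration/(1 − Hct). Isoflurane overdose afterwards.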

The conditions of data set [6]: 4.7 T, plasma value assumed for liver and spleen; cited from earlier work.
For data set [7] the following is noted: rats; cited from earlier work.
The conditions of data set [8]: humans; cited from earlier work.
[9] abbreviates: CKA 20 mg/kg oral, rat, gadoxetate 25 µmol/kg i.v.
Setting [10] is: CKA 200 mg/kg oral, rat, gadoxetate 25 µmol/kg i.v.
Where [11] appears, read: CKA 500 mg/kg oral, rat, gadoxetate 25 µmol/kg i.v.
Setting [12] is: CKA 2000 mg/kg oral, rat, gadoxetate 25 µmol/kg i.v.
The mark [13] stands for this setting: gadoxetate 25 µmol/kg i.v. in rats given vehicle only (no CKA).

rat Mrp2 (rMrp2), sequence (Q63120 whole entry): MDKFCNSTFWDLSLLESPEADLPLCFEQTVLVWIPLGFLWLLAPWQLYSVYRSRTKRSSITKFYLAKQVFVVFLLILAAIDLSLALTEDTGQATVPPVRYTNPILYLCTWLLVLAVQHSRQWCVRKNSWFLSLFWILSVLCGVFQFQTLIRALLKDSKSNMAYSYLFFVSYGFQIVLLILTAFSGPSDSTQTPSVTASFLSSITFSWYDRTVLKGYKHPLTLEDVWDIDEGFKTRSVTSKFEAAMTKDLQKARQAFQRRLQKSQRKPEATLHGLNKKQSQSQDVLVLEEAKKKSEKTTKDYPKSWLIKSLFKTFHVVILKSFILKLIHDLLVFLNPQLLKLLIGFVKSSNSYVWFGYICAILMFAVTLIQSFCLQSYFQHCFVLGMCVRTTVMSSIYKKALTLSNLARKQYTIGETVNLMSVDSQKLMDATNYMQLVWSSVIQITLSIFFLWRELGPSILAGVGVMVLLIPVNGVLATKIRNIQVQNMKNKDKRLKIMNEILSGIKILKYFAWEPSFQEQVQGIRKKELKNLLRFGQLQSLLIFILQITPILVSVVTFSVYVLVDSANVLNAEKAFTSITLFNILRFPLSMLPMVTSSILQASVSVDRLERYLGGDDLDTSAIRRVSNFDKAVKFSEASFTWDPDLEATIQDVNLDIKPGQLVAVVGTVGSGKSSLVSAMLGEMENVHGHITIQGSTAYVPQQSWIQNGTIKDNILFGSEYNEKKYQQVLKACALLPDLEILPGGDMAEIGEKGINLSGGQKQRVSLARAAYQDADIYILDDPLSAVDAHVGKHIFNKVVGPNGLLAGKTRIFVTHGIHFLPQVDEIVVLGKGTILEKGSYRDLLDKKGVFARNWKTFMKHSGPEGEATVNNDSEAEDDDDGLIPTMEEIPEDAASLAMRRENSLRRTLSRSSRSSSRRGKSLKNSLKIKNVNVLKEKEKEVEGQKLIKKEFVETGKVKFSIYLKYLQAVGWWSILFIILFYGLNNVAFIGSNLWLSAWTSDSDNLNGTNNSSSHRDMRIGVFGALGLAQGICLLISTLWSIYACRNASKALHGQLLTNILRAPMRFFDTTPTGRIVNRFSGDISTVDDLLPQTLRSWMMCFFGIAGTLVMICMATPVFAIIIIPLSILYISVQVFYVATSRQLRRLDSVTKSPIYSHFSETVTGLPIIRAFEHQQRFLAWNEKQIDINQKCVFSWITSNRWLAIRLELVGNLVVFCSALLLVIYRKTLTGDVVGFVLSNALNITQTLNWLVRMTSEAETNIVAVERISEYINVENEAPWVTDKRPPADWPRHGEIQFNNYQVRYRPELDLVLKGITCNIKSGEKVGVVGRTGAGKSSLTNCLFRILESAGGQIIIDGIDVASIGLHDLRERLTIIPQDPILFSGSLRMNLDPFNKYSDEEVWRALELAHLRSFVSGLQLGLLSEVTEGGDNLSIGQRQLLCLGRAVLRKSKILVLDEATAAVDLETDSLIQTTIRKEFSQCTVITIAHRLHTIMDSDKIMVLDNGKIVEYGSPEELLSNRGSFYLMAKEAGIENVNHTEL

As for `O=C(O)c1cc2cc(O)ccc2n1Cc1ccc(Cl)c(C(F)(F)F)c1` [CKA, 1-(4-chloro-3-trifluoromethyl-benzyl)-5-hydroxy-1-H-indole-2-carboxylic acid], the pIC50 is 3.89 at rat Bsep (rBsep) and 4.16 on rat Mrp2 (rMrp2). For the same compound, the “effect on the kinetic parameters k1, Vmax and KM of gadoxetate” value in data set [1] (CKA 20 mg/kg oral, compared with vehicle) is listed as “no significant effect”. The “Vmax, gadoxetate efflux into bile” value in [1] (setting [9]) is listed as 2.9 ± 0.4 µmol/s; in data set [1] (setting [10]), 0.6 ± 0.2 µmol/s; in data set [1] (setting [11]), 0.1 ± 0.1 µmol/s; in [1] (setting [12]), 0.1 ± 0.1 µmol/s. Besides, the “k1, rate of gadoxetate uptake into the hepatocyte” value in data set [1] (setting [9]) is 26.1 ± 3.3 µmol/s; in data set [1] (setting [10]) it was 6.6 ± 1.9 µmol/s; in data set [1] (setting [11]), 1.7 ± 0.4 µmol/s; in data set [1] (setting [12]), 1.2 ± 0.2 µmol/s. For the same compound, the “gadoxetate enhancement of the bowel (images)” value in [1] (CKA 500 mg/kg oral) was “no enhancement”. The “rate of gadoxetate uptake into the liver and clearance from the liver into the GI tract (images)” value in data set [1] (CKA 200 and 500 mg/kg oral, compared with vehicle) was “marked and dose-dependent reduction”. The plasma bile acids entry in [2] (CKA 20-2000 mg/kg oral, rat) was “marked dose-dependent increases”. In addition, the plasma total bilirubin result in data set [2] (CKA 20-2000 mg/kg oral, rat) is “marked dose-dependent increases”. For the same compound, in data set [2] (CKA 20-2000 mg/kg oral, rat, most evident at 500 and 2000 mg/kg), the “plasma ALT levels” value is “dose-related increase”. The “plasma ALT value” in [2] (single animal with necrosis, CKA 2000 mg/kg) is 344 IU/l. In addition, the “liver histology (H&E liver sections)” value with liver is on record as “no histological features indicative of drug-induced hepatotoxicity”.

For `C=CC1=C(C)/C(=C/c2[nH]c(Cc3[nH]c(/C=C4\NC(=O)C(C)=C4C=C)c(C)c3CCC(=O)O)c(CCC(=O)O)c2C)NC1=O` [bilirubin], the “maximum hepatic MRI signal enhancement by gadoxetate” value in data set [3] was “reduction”.

`O=C1OC(c2ccc(O)c(S(=O)(=O)O)c2)(c2ccc(O)c(S(=O)(=O)O)c2)c2c(Br)c(Br)c(Br)c(Br)c21` [bromosulfophthalein]: the “maximum hepatic MRI signal enhancement by gadoxetate” value in data set [3] was “reduction”.

On to `N.N.[Cl][Pt][Cl]` [cisplatin], for which the “maximum hepatic MRI signal enhancement by gadoxetate” value in [3] was “reduction”.

Take `COc1cccc2c1C(=O)c1c(O)c3c(c(O)c1C2=O)C[C@@](O)(C(=O)CO)C[C@@H]3O[C@H]1C[C@H](N)[C@H](O)[C@H](C)O1` [doxorubicin hydrochloride]: the “maximum hepatic MRI signal enhancement by gadoxetate” value in data set [3] is listed as “reduction”.

As for `CC[C@H]1OC(=O)[C@H](C)[C@@H](O[C@H]2C[C@@](C)(OC)[C@@H](O)[C@H](C)O2)[C@H](C)[C@@H](O[C@@H]2O[C@H](C)C[C@H](N(C)C)[C@H]2O)[C@](C)(O)C[C@@H](C)C(=O)[C@H](C)[C@@H](O)[C@]1(C)O` [erythromycin], the “relative liver MRI signal enhancement versus control subjects” value in [4] was “did not show a statistically significant difference”.

As for `C[C@]12CC[C@@H]3c4ccc(O)cc4CC[C@H]3[C@@H]1CC[C@@H]2O[C@@H]1O[C@H](C(=O)O)[C@@H](O)[C@H](O)[C@H]1O` [estradiol 17-β-D-glucuronide], the “gadoxetate-induced MRI liver enhancement” value in data set [3] (single administration) is given as “transiently prolonged”.

Turning to `O=C([O-])CN(CCN(CC(=O)[O-])CC(=O)O)CCN(CC(=O)[O-])CC(=O)O.[Gd+3]` [gadopentetate], in data set [5], the “liver fractional extracellular space (AUC ratio tissue/plasma)” value is reported as 0.23 ± 0.02 and the “spleen fractional extracellular space (AUC ratio tissue/plasma)” value was 0.43 ± 0.02. In addition, the “relaxivity r1” value in [6] was 3.8 s⁻¹ mM⁻¹.

For `CCOc1ccc(C[C@@H](CN(CCN(CC(=O)[O-])CC(=O)[O-])CC(=O)[O-])N(CC(=O)[O-])CC(=O)[O-])cc1.[Gd+3].[H+].[H+]` [gadoxetate], in data set [1] (setting [13]), the “Vmax, gadoxetate efflux into bile” value was 2.9 ± 0.3 µmol/s and the “k1, rate of gadoxetate uptake into the hepatocyte” value is on record as 29.4 ± 3.0 µmol/s. Besides, in [7], the “gadoxetate clearance, biliary” value is given as 70% and the “gadoxetate clearance, renal” value is 30%. For the same compound, the “excreted via each route (biliary, renal)” value in [8] is 50%. Moreover, the “relaxivity r1” value in data set [6] was 5.9 s⁻¹ mM⁻¹.

Regarding `C[C@]12C=CC(=O)C=C1CC[C@@H]1[C@@H]2[C@@H](O)C[C@@]2(C)[C@H]1CC[C@]2(O)C(=O)CO` [prednisolone], the “maximum hepatic MRI signal enhancement by gadoxetate” value in data set [3] is “reduction”.

On to `CC(C)NCC(O)COc1cccc2ccccc12` (stereo not shown) [propranolol hydrochloride], for which the “maximum hepatic MRI signal enhancement by gadoxetate” value in data set [3] was “reduction”.

Consider `CO[C@H]1/C=C/O[C@@]2(C)Oc3c(C)c(O)c4c(O)c(c(/C=N/N5CCN(C)CC5)c(O)c4c3C2=O)NC(=O)/C(C)=C\C=C\[C@H](C)[C@H](O)[C@@H](C)[C@@H](O)[C@@H](C)[C@H](OC(C)=O)[C@@H]1C` [rifampicin], for which, in data set [3], the “maximum hepatic MRI signal enhancement by gadoxetate” value is “reduction”.

`CO[C@H]1/C=C/O[C@@]2(C)Oc3c(C)c(O)c4c(O)c(cc(O)c4c3C2=O)NC(=O)/C(C)=C\C=C\[C@H](C)[C@H](O)[C@@H](C)[C@@H](O)[C@@H](C)[C@H](OC(C)=O)[C@@H]1C` [rifamycin]: the “maximum hepatic MRI signal enhancement by gadoxetate” value in [3] was “reduction”.
